From ChEMBL document CHEMBL4011603, “Synthesis of clarithromycin ketolides chemically modified at the unreactive C10-methyl group” (2017)
In brackets after ≈: the same amount, converted by molar mass.

Legend:
[1] = system: Streptococcus pneumoniae; test: Antibacterial activity against Streptococcus pneumoniae ATCC 4961 by broth microdilution method; format: functional
How it was run: (§1)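 Standard broth microdilution; the endpoint is the minimal inhibitory concentration, reported in μg/mL. Clarithromycin is the reference macrolide. Strains are respiratory-pathogen isolates of S. pneumoniae and S. aureus.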

[2] = system: Streptococcus pneumoniae; test: Antibacterial activity against macrolide-resistant Streptococcus pneumoniae BAA1402 expressing mef gene by broth microdilution method; format: functional
How it was run: (§2)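 Standard broth microdilution for MIC against respiratory-pathogen strains, reported in μg/mL, with clarithromycin included as the reference macrolide.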

[3] = system: Streptococcus pneumoniae; test: Antibacterial activity against macrolides/lincosamides/streptogramines resistant Streptococcus pneumoniae 3914 by broth microdilution method; format: functional; how it was run: as §2
[4] = system: Staphylococcus aureus; test: Antibacterial activity against Staphylococcus aureus ATCC 29213 by broth microdilution method; format: functional; how it was run: as §1
[5] = system: Staphylococcus aureus; test: Antibacterial activity against macrolide-resistant Staphylococcus aureus BAA976 expressing mef gene by broth microdilution method; format: functional; how it was run: as §2
[6] = system: Staphylococcus aureus; test: Antibacterial activity against inducibly macrolides/lincosamides/streptogramines-resistant Staphylococcus aureus BAA977 expressing erm gene by broth microdilution method; format: functional; how it was run: as §2
[7] = system: Staphylococcus aureus; test: Antibacterial activity against constitutively macrolides/lincosamides/streptogramines-resistant Staphylococcus aureus ND048910 expressing erm gene by broth microdilution method; format: functional; how it was run: as §2
[8] = system: Streptococcus pneumoniae; test: Antibacterial activity against macrolides/lincosamides/streptogramines-resistant Streptococcus pneumoniae BAA1407 expressing mef and erm genes by broth microdilution method

In the case of `CC[C@H]1OC(=O)[C@H](C)C(=O)[C@H](C)[C@@H](O[C@@H]2O[C@H](C)C[C@H](N(C)C)[C@H]2OC(C)=O)[C@](C)(OC)C[C@@H](C)C(=O)[C@H](CNCc2ccccc2)[C@H]2NC(=O)O[C@@]21C`, the MIC [1] is reported as < 0.007 µg/mL, the MIC [2] is reported as < 0.0072 µg/mL and the MIC [3] is reported as 64 µg/mL (≈ 84.2 µM). The MIC [4] was 0.25 µg/mL (≈ 0.329 µM), the MIC [5] was 0.5 µg/mL (≈ 0.658 µM) and the MIC [6] was 1 µg/mL (≈ 1.32 µM). For the same compound, the MIC [7] was > 64 µg/mL.

`CCOC(=O)C(C[C@H]1C(=O)[C@H](C)C[C@@](C)(OC)[C@H](O[C@@H]2O[C@H](C)C[C@H](N(C)C)[C@H]2OC(C)=O)[C@@H](C)C(=O)[C@@H](C)C(=O)O[C@H](CC)[C@@]2(C)OC(=O)N[C@H]12)C(=O)OCC` was tested, and the MIC [1] was 0.06 µg/mL (≈ 0.0738 µM), the MIC [2] was 0.125 µg/mL (≈ 0.154 µM) and the MIC [3] was 4 µg/mL (≈ 4.92 µM). It also gave an MIC [4] of 0.25 µg/mL (≈ 0.308 µM), an MIC [5] of 0.5 µg/mL (≈ 0.615 µM) and an MIC [6] of 0.5 µg/mL (≈ 0.615 µM). For the same compound, the MIC [7] was > 128 µg/mL and the MIC [8] was 128 µg/mL (≈ 157 µM).

In the case of `CC[C@H]1OC(=O)[C@H](C)[C@@H](O[C@H]2C[C@@](C)(OC)[C@@H](O)[C@H](C)O2)[C@H](C)[C@@H](O[C@@H]2O[C@H](C)C[C@H](N(C)C)[C@H]2O)[C@](C)(OC)C[C@@H](C)C(=O)[C@H](C)[C@@H](O)[C@]1(C)O` [CLARITHROMYCIN], the MIC [1] is reported as 0.015 µg/mL (≈ 0.0201 µM), the MIC [2] is reported as 2 µg/mL (≈ 2.67 µM) and the MIC [3] is reported as > 16 µg/mL. For the same compound, the MIC [4] was 0.125 µg/mL (≈ 0.167 µM), the MIC [5] was 64 µg/mL (≈ 85.6 µM) and the MIC [6] was > 64 µg/mL. For the same compound, the MIC [7] was > 64 µg/mL and the MIC [8] was > 8 µg/mL.

In the case of `C=C1C(=O)[C@H](C)C[C@@](C)(OC)[C@H](O[C@@H]2O[C@H](C)C[C@H](N(C)C)[C@H]2OC(C)=O)[C@@H](C)C(=O)[C@@H](C)C(=O)O[C@H](CC)[C@@]2(C)OC(=O)N(Cc3ccccc3)[C@H]12`, the MIC [1] is reported as < 0.07 µg/mL, the MIC [2] is reported as 0.125 µg/mL (≈ 0.168 µM) and the MIC [3] is reported as 2 µg/mL (≈ 2.69 µM). It also gave an MIC [4] of 1 µg/mL (≈ 1.35 µM), an MIC [5] of 2 µg/mL (≈ 2.69 µM) and an MIC [6] of 2 µg/mL (≈ 2.69 µM). It also gave an MIC [7] of 64 µg/mL (≈ 86.1 µM) and an MIC [8] of 64 µg/mL (≈ 86.1 µM).

`C=C1C(=O)[C@H](C)C[C@@](C)(OC)[C@H](O[C@@H]2O[C@H](C)C[C@H](N(C)C)[C@H]2OC(C)=O)[C@@H](C)C(=O)[C@@H](C)C(=O)O[C@H](CC)[C@@]2(C)OC(=O)N[C@H]12` showed an MIC [1] of 1 µg/mL (≈ 1.53 µM), an MIC [2] of 2 µg/mL (≈ 3.06 µM) and an MIC [3] of 128 µg/mL (≈ 196 µM). It also gave an MIC [4] of 32 µg/mL (≈ 49 µM), an MIC [5] of 64 µg/mL (≈ 98 µM) and an MIC [6] of 64 µg/mL (≈ 98 µM). For the same compound, the MIC [7] was > 64 µg/mL and the MIC [8] was > 64 µg/mL.

With `CC[C@H]1OC(=O)[C@H](C)C(=O)[C@H](C)[C@@H](O[C@@H]2O[C@H](C)C[C@H](N(C)C)[C@H]2OC(C)=O)[C@](C)(OC)C[C@@H](C)C(=O)[C@H](CNCc2cccnc2)[C@H]2NC(=O)O[C@@]21C` the MIC [1] was 0.015 µg/mL (≈ 0.0197 µM), the MIC [2] was 0.06 µg/mL (≈ 0.0789 µM) and the MIC [3] was 4 µg/mL (≈ 5.26 µM). It also gave an MIC [4] of 1 µg/mL (≈ 1.31 µM), an MIC [5] of 2 µg/mL (≈ 2.63 µM) and an MIC [6] of 4 µg/mL (≈ 5.26 µM). The MIC [7] was > 64 µg/mL and the MIC [8] was 64 µg/mL (≈ 84.1 µM).

In the case of `CC[C@H]1OC(=O)[C@H](C)[C@@H](O)[C@H](C)[C@@H](O[C@@H]2O[C@H](C)C[C@H](N(C)C)[C@H]2OC(C)=O)[C@](C)(OC)C[C@@H](C)C(=O)/C(Cc2ccccc2)=C/[C@]1(C)O`, the MIC [1] is reported as 0.25 µg/mL (≈ 0.362 µM), the MIC [2] is reported as 0.5 µg/mL (≈ 0.725 µM) and the MIC [3] is reported as 64 µg/mL (≈ 92.8 µM). The MIC [4] was 16 µg/mL (≈ 23.2 µM), the MIC [5] was 16 µg/mL (≈ 23.2 µM) and the MIC [6] was 32 µg/mL (≈ 46.4 µM). For the same compound, the MIC [7] was > 64 µg/mL and the MIC [8] was > 64 µg/mL.

`CC[C@H]1OC(=O)[C@H](C)C(=O)[C@H](C)[C@@H](O[C@@H]2O[C@H](C)C[C@H](N(C)C)[C@H]2O)[C@](C)(OC)C[C@@H](C)C(=O)[C@H](CNCc2ccccc2)[C@H]2N(C)C(=O)O[C@]12C` was tested, and the MIC [1] was 0.25 µg/mL (≈ 0.342 µM), the MIC [2] was 1 µg/mL (≈ 1.37 µM) and the MIC [3] was < 128 µg/mL. It also gave an MIC [4] of 16 µg/mL (≈ 21.9 µM), an MIC [5] of 32 µg/mL (≈ 43.7 µM) and an MIC [6] of 16 µg/mL (≈ 21.9 µM). For the same compound, the MIC [7] was > 64 µg/mL and the MIC [8] was 64 µg/mL (≈ 87.4 µM).

In the case of `CC[C@H]1OC(=O)[C@H](C)C(=O)[C@H](C)[C@@H](O[C@@H]2O[C@H](C)C[C@H](N(C)C)[C@H]2OC(C)=O)[C@](C)(OC)C[C@@H](C)C(=O)[C@]2(CC=NN2)[C@H]2NC(=O)O[C@]12C`, the MIC [1] is reported as 0.06 µg/mL (≈ 0.0864 µM), the MIC [2] is reported as 0.25 µg/mL (≈ 0.36 µM) and the MIC [3] is reported as 16 µg/mL (≈ 23 µM). It also gave an MIC [4] of 2 µg/mL (≈ 2.88 µM), an MIC [5] of 2 µg/mL (≈ 2.88 µM) and an MIC [6] of 2 µg/mL (≈ 2.88 µM). The MIC [7] was > 128 µg/mL and the MIC [8] was 64 µg/mL (≈ 92.1 µM).
